The results in this text go back to ChEMBL document CHEMBL1144816, “Potential anticancer activity of naturally occurring and semisynthetic derivatives of aculeatins A and B from Amomum aculeatum” (2008).

The source made the active and inactive calls. The calls are words filed in the database; no cut-off is given here.

Assay [1] relates to Lu1. Put plainly: Cytotoxicity against human Lu1 cells. Format: functional. The note with it: read-out: ED50 (the source's name).
In assay [2] the test system is LNCaP. Put plainly: Cytotoxicity against human LNCaP cells. The note with it: read-out: ED50 (the source's name). Format: functional.
In assay [3] the test system is MCF7. Put plainly: Cytotoxicity against human MCF7 cells. The note with it: read-out: ED50 (the source's name). Format: functional.
Assay [4] has as its system Lu1. The assay is described as follows: Inhibition of human Lu1 cells propagated in hollow fibers via intraperitoneal site of immunodeficient mouse at 6.25 to 50 mg/kg after 3 to 6 days. In kind it is functional, organism-based. Put shortly:
(§1)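 Lu1, LNCaP or MCF-7 cells in hollow fibers implanted subcutaneously or intraperitoneally in immunodeficient mice. Dosing was once daily by intraperitoneal injection at 6.25, 12.5, 25 or 50 mg/kg on days 3–6 after implantation. Growth inhibition was measured against vehicle-treated animals.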

For assay [5], the system named is Lu1. Put plainly: Inhibition of human Lu1 cells propagated in hollow fibers via subcutaneous site of immunodeficient mouse at 6.25 to 50 mg/kg after 3 to 6 days. Format: functional, organism-based. In outline: as §1
The next assay deals with P388. The assay is described as follows: Antitumor activity against mouse P388 lymphocytic leukemia model at 15 mg/kg, ip relative to control. In kind it is functional. The following applies: route intraperitoneal. In outline: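 Murine P388 lymphocytic leukemia in vivo. Compound given by intraperitoneal injection at 15 mg/kg/injection. Activity expressed as T/C (%) relative to control.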

For assay [6], the system named is MCF7. Put plainly: Inhibition of human MCF7 cells propagated in hollow fibers via intraperitoneal site of immunodeficient mouse at 6.25 to 50 mg/kg after 3 to 6 days. The following applies: dose mg/kg 6.25-50. Format: functional. Put shortly: as §1
Assay [7] relates to LNCaP. The assay is described as follows: Inhibition of human LNCaP cells propagated in hollow fibers via intraperitoneal site of immunodeficient mouse at 6.25 to 50 mg/kg after 3 to 6 days. Format: functional, organism-based. Put shortly:
as §1

Assay [8] has as its system MCF7. Put plainly: Inhibition of human MCF7 cells propagated in hollow fibers via subcutaneous site of immunodeficient mouse at 6.25 to 50 mg/kg after 3 to 6 days. In kind it is functional, organism-based. In outline:
as §1

A short description of assay [9]: Antitumor activity against human A2780S cells xenografted in mouse at 3 mg/kg relative to control. In kind it is functional, A2780. In outline:
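Mice bearing human A2780S ovarian carcinoma xenografts; dosed at 3 mg/kg/injection; activity read out as log cell kill versus control; run per a previously published protocol.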
For orientation: Xenograft models place foreign cells or tissue in a host animal.

In assay [10] the test system is LNCaP. Put plainly: Inhibition of human LNCaP cells propagated in hollow fibers via subcutaneous site of immunodeficient mouse at 6.25 to 50 mg/kg after 3 to 6 days. Format: functional, organism-based. Put shortly:
as §1

`CCCCCCCCCCCCC[C@@H]1C[C@@H](OC(=O)c2cc(F)c(Cl)nc2Cl)C[C@]2(CCC3(C=CC(=O)C=C3)O2)O1`: the EC50 stood at 22.2 µM in the assay with Lu1 [1] (Homo sapiens, Lu1); 17.9 µM with LNCaP [2] (Homo sapiens, LNCaP); 14.6 µM with MCF7 [3] (Homo sapiens, MCF7).
In the case of `CCCCCCCCCCCCC[C@@H]1C[C@@H](OC(C)=O)C[C@@]2(CCC3(C=CC(=O)C=C3)O2)O1`, the EC50 in the assay with Lu1 [1] (Homo sapiens, Lu1) worked out at 5.7 µM; in the assay on LNCaP [2] (Homo sapiens, LNCaP), 2.2 µM; in the assay on MCF7 [3] (Homo sapiens, MCF7), 3.5 µM.
For the compound `CCCCCCCCCCCCC[C@@H]1C[C@@H](OC(=O)c2ccc(Br)cc2)C[C@]2(CCC3(C=CC(=O)C=C3)O2)O1`, the EC50 in the assay on Lu1 [1] (Homo sapiens, Lu1) came out at 1.3 µM; in the assay on LNCaP [2] (Homo sapiens, LNCaP), 0.8 µM; in the assay on MCF7 [3] (Homo sapiens, MCF7) it was 0.7 µM.
In the case of `CCCCCCCCCCC[C@@H]1C[C@@H](O)C[C@]2(CCC3(C=CC(=O)C=C3)O2)O1` (relative stereo) [ACULEATIN F], the EC50 in the assay with Lu1 [1] (Homo sapiens, Lu1) came out at 1 µM; with LNCaP [2] (Homo sapiens, LNCaP) it was 0.7 µM; in the assay with MCF7 [3] (Homo sapiens, MCF7) it was 0.5 µM.
On to `CCCCCCCCCCCCC[C@@H]1C[C@@H](O)C[C@]2(CCC3(C=CC(=O)C=C3)O2)O1` [ACULEATIN A], for which the result in the assay with Lu1 [4], in the assay on Lu1 [5], with LNCaP [7], in the assay with MCF7 [8] and with LNCaP [10] was inactive. Also, the T/C with P388 is 122%. The EC50 in the assay with Lu1 [1] (Homo sapiens, Lu1) came to 1 µM; in the assay with LNCaP [2] (Homo sapiens, LNCaP) it was 0.5 µM; with MCF7 [3] (Homo sapiens, MCF7) it was 0.2 µM. This compound registered an Inhibition in the assay with MCF7 [6] of 10%. Further, the LCK in assay [9] is recorded as 0.4.
For the compound `CCCCCCCCCCCCC[C@@H]1C[C@@H](OC(=O)[C@@]23CC[C@@](C)(C(=O)O2)C3(C)C)C[C@]2(CCC3(C=CC(=O)C=C3)O2)O1`, the EC50 in the assay on Lu1 [1] (Homo sapiens, Lu1) worked out at 4 µM; in the assay with LNCaP [2] (Homo sapiens, LNCaP), 3 µM; in the assay with MCF7 [3] (Homo sapiens, MCF7) it was 3.2 µM.
Consider `CCCCCCCCCCCCC[C@@H]1C[C@@H](OC(C)=O)C[C@]2(CCC3(C=CC(=O)C=C3)O2)O1`, for which the EC50 worked out at 2.6 µM in the assay on Lu1 [1] (Homo sapiens, Lu1); 1.1 µM in the assay on LNCaP [2] (Homo sapiens, LNCaP); 1.5 µM in the assay on MCF7 [3] (Homo sapiens, MCF7).
As to `CCCCCCCCCCCCC[C@@H]1C[C@@H](O)C[C@@]2(CCC3(C=CC(=O)C=C3)O2)O1` [ACULEATINS B], the EC50 is 3.1 µM in the assay on Lu1 [1] (Homo sapiens, Lu1); 1.2 µM with LNCaP [2] (Homo sapiens, LNCaP); 1.9 µM in the assay on MCF7 [3] (Homo sapiens, MCF7).
Turning to `CCCCCCCCCCCCCCC[C@@H](O)CC1(OC)CCC2(C=CC(=O)C=C2)O1` (stereo in doubt; 6), the EC50 worked out at 0.9 µM in the assay with Lu1 [1], 0.7 µM in the assay with LNCaP [2] and 0.9 µM in the assay with MCF7 [3].
Turning to `CCCCCCCCCCCCC[C@@H]1CC(=O)C[C@]2(CCC3(C=CC(=O)C=C3)O2)O1`, the EC50 in the assay on Lu1 [1] (Homo sapiens, Lu1) came to 30.5 µM; in the assay with LNCaP [2] (Homo sapiens, LNCaP), 22.1 µM; in the assay on MCF7 [3] (Homo sapiens, MCF7), 7.5 µM.
Consider `CCCCCCCCCCCCC[C@@H]1C[C@@H](OC(=O)c2c(Cl)c(Cl)c(Cl)c(Cl)c2C(=O)O)C[C@]2(CCC3(C=CC(=O)C=C3)O2)O1`, for which the EC50 is 12.8 µM with Lu1 [1] (Homo sapiens, Lu1); 5.8 µM in the assay with LNCaP [2] (Homo sapiens, LNCaP); 4.8 µM in the assay on MCF7 [3] (Homo sapiens, MCF7).
The matching figures for `CCCCCCCCCCCCC[C@@H]1C[C@@H](OC(=O)c2c(Br)c(Br)c(Br)c(Br)c2C(=O)O)C[C@]2(CCC3(C=CC(=O)C=C3)O2)O1`: 10.3 µM, 5.1 µM and 4.7 µM.
Take `CCCCCCCCCCCCC[C@@H]1C[C@@H](OC(=O)COCC(=O)O)C[C@]2(CCC3(C=CC(=O)C=C3)O2)O1`: the EC50 with Lu1 [1] (Homo sapiens, Lu1) stood at 3.4 µM; with LNCaP [2] (Homo sapiens, LNCaP), 1.9 µM; in the assay with MCF7 [3] (Homo sapiens, MCF7), 1.3 µM.
Regarding `CCCCCCCCCCC[C@@H]1C[C@H](O)C[C@@]2(CCC3(C=CC(=O)C=C3)O2)O1` (relative stereo) [ACULEATIN E], the EC50 in the assay on Lu1 [1] (Homo sapiens, Lu1) stood at 1.8 µM; in the assay on LNCaP [2] (Homo sapiens, LNCaP) it was 1.8 µM; in the assay with MCF7 [3] (Homo sapiens, MCF7), 0.5 µM.
Take `CCCCCCCCCCCCC[C@@H]1C[C@@H](O)C[C@@]2(CC[C@]3(C=CC(=O)C[C@@H]3O)O2)O1` (relative stereo) [ACULEATOL E]: the EC50 turned out to be 1.8 µM with Lu1 [1] (Homo sapiens, Lu1); 4.4 µM in the assay on LNCaP [2] (Homo sapiens, LNCaP); 3.9 µM with MCF7 [3] (Homo sapiens, MCF7).
For `CCCCCCCCCCCCCCC[C@@H](O)CC1(OC)CCC2(C=CC(=O)C=C2)O1` (stereo in doubt; 7), the EC50 with Lu1 [1] (Homo sapiens, Lu1) was 0.5 µM; in the assay with LNCaP [2] (Homo sapiens, LNCaP), 0.9 µM; in the assay on MCF7 [3] (Homo sapiens, MCF7), 0.7 µM.

As a reminder, the T/C is the ratio of treated to control. One may read the Inhibition as the drop in the measured response relative to a control, in per cent. Read a high Inhibition as a response far below the control.
